Screening results deposited in PubChem BioAssay by several laboratories.
Efflux pump mplx: antifungal efflux pump inhibition, Nile Red retention; inhibition, % at 10 µM; actives 0.44% (n = 330,000); S. cerevisiae Candida pump triplex;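 active = plate passing quality check with inhibition over a set limit, or well fluorescence over plate mean plus 4 SD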;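 also: Nile Red retained in pooled yeast measured as flow cytometry median fluorescence; higher means more Nile Red kept so more efflux inhibition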
ASAP1 GAP inh: ASAP1 ArfGAP inhibition; ASAP1-stimulated ARF1 GTP hydrolysis, GDP FP detection; inhibition, % at 16.5 µM; actives 0.19% (n = 360,000); AID 624377; in the data active = inhibition above about 25%
FGF22 binding: shifts melting point of recombinant human FGF22. AID 651658. Q9HCT0. activity (Tm shift, normalised), % at 9.99 µM. actives 1.5% (n = 340,000). recombinant FGF22 thermal shift, SYPRO orange fluorescence; percent of sucrose octasulfate shift, DMSO zero;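 active = mean Tm shift, scaled 0 neutral to 100 positive control, at about 1.3% or above, every replicate too, limit read from the data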
Target sequence (Q9HCT0 whole entry, looked up): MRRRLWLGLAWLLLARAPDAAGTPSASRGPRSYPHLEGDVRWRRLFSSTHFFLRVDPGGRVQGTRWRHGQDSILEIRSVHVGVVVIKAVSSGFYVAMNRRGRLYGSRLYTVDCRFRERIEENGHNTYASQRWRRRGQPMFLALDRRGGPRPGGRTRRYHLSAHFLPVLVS
Rtt109 Vps75: blocks Candida albicans Rtt109/Vps75 acetyltransferase activity. purified Rtt109/Vps75, ThioGlo CoA-SH fluorescence, 4 h. inhibition, % at 34.9 µM. actives 0.16% (n = 330,000);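 active = inhibition of at least 50% in every replicate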
Target sequence (Q5AAJ8 whole entry, looked up): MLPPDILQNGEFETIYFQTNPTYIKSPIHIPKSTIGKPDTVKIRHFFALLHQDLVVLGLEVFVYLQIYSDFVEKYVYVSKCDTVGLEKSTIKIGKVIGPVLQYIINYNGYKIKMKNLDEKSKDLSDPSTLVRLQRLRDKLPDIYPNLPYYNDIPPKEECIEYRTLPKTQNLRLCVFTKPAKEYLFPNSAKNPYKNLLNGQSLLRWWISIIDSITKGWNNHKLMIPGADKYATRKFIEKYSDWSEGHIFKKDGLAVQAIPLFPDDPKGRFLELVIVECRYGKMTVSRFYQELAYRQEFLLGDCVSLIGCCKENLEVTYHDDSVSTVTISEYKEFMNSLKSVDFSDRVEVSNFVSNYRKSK
ARFGAP1 inh: rat ARFGAP1 inhibition | inhibition, % at 16.5 µM | actives 0.26% (n = 360,000) | Arfgap1-stimulated ARF1 GTP hydrolysis, GDP FP detection;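 active = inhibition above a per-plate limit, mean inhibition of low control wells plus 3 SD, cut at about 25% in these data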
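material = rat Arfgap1 catalytic domain, aa 1-136 | also added = human ARF1(Δ1-17)-GTP substrate | compound dosing = one concentration, 16.5 µM, DMSO 1.26% | times = GTP hydrolysis reaction 2 h at 25 °C | measured by = FP, GDP Alexa 633 tracer displaced from anti-GDP antibody, 620/688 nm | evaluation = percent inhibition of Arfgap1-stimulated GTP hydrolysis | replication = single well per compound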
Large screens that a line does not name were inactive. Compounds with a hit are over-represented: about 1.9% of the library has one in this group of screens.

Oc1ccccc1-c1cc(-c2ccc3c(c2)OCCO3)n[nH]1	ASAP1 GAP inh 28 (no result: FGF22 binding)
CN(C)C(=O)c1cnc(Sc2ncc(C(F)(F)F)cc2Cl)n1C	none (no result: FGF22 binding)
COc1cc(NC(=S)N2CCN(CCO)CC2)c(OC)cc1Cl	none (no result: FGF22 binding, Rtt109 Vps75)
COc1ccc(NC(=O)Nc2ccc3c(c2)C(=O)N([C@@H](C)CO)C[C@H](C)[C@H](CN(C)C(=O)NC2CCCCC2)OCCCC[C@@H](C)O3)cc1	none (no result: Efflux pump mplx, ASAP1 GAP inh, Rtt109 Vps75, ARFGAP1 inh)
COc1cc2c(cc1OC)C(c1ccccc1)NCC2 (configuration not stated)	none
Cc1cnc(N)nc1-c1ccccc1	FGF22 binding 43.2 (no result: Efflux pump mplx, Rtt109 Vps75)
Nc1nc(-c2ccc(Cl)cc2)nnc1-c1ccc(Br)cc1	FGF22 binding 44
COC(=O)C1=C(C)NC(=O)NC1c1ccc2ccccc2c1 (configuration not stated)	none
CCOc1ccc(C(C)NC(=S)NCc2ccc(Cl)cc2)cc1 (configuration not stated)	FGF22 binding 43
CN1c2ccc(-c3ccccc3)cc2[C@H]2[C@H](CCN2C(=O)c2ccccc2)[C@H]1CO	none (no result: Efflux pump mplx, ASAP1 GAP inh, Rtt109 Vps75, ARFGAP1 inh)
COc1ccc(/C=N/NC(=O)c2cccc(NC(C)=O)c2)c(OC)c1	FGF22 binding 43
CCN(CC)c1ccc(NC(=O)c2ccc3c(c2)OCO3)cc1	none
OC(CN1CCCCC1)c1ccc(Br)cc1 (configuration not stated)	FGF22 binding 44 (no result: Efflux pump mplx)
Cc1cc(C)cc(NC(=S)NCc2ccncc2)c1	FGF22 binding 44
CCC(=O)N1CCc2cc(S(=O)(=O)Nc3ccc4c(c3)OCCO4)ccc21	none (no result: FGF22 binding)
CC(C)(C)[S@](=O)N1Cc2cc(C(=O)NCc3ccccc3F)nc(-c3cccc(-c4cncnc4)c3)c2[C@@H]1CCO	none (no result: Efflux pump mplx, ASAP1 GAP inh, Rtt109 Vps75, ARFGAP1 inh)
O=C(Nc1cc(S(=O)(=O)N2CCCCC2)ccc1Cl)C1=NN(c2ccccc2)C(=O)CC1	none
CCn1cc(/C=N\NC(=O)c2c[nH]c3ccccc23)c(C)n1	none (no result: FGF22 binding)
COc1cc(S(=O)(=O)N2CCOCC2)ccc1NC(=O)COC(=O)/C=C/c1cc(OC)c(OC)c(OC)c1	FGF22 binding 43
CC(NC(=O)COC(=O)c1cc(Cl)nc(Cl)c1)c1ccccc1 (configuration not stated)	FGF22 binding 43
CCC1CCCCN1C(=O)CCc1nnc(C2CCCCC2)o1 (configuration not stated)	FGF22 binding 43
Cc1ccc(NC(=O)CSc2nnc(-c3cc(C)on3)o2)cc1	none
O=C1NN(c2ccc(F)c(Cl)c2)C(=O)/C1=C\c1cccc(OC(=O)c2cccs2)c1	Rtt109 Vps75 84 (no result: FGF22 binding)
COC(=O)c1ccc(COC(=O)c2ccc(CO)cc2)o1	FGF22 binding 44.0 (no result: Rtt109 Vps75)
CCS(=O)(=O)CCSc1nc2c(cc1C#N)CCCC2	none
Cc1cc(C)cc(NC(=S)NCc2cccnc2)c1	none
O=C(O)c1ccccc1NS(=O)(=O)c1cccc(-n2sc3ccccc3c2=O)c1	Rtt109 Vps75 152.7 (no result: FGF22 binding)
C[C@H]1[C@@H]2C[C@@]3(O[C@H](c4ccccn4)N=C3C[C@@H]1c1ccccc1)N(Cc1ccncc1)C2=O	FGF22 binding 48.5 (no result: Efflux pump mplx, Rtt109 Vps75)
CCOc1ccc(Br)cc1S(=O)(=O)Nc1ccc(C(=O)Nc2ccccc2OC)cc1	none
Cc1ccc(S(=O)(=O)N2CCOC2CNC(=O)C(=O)NCCc2c[nH]c3ccccc23)cc1 (configuration not stated)	FGF22 binding 44
COc1ccc(NC(=O)CN(C)CC(=O)Nc2ccc(Cl)cc2F)cc1	none
CC(=O)N[C@@H](Cc1c[nH]c2ccccc12)C(=O)NC1CCCc2ccccc21 (some centres not stated)	none
NS(=O)(=O)c1ccc(CCNC(=O)CN2CCN(c3ccccc3F)CC2)cc1	none
COc1ccc(/C=C/C(=O)Nc2ccc(S(=O)(=O)Nc3onc(C)c3C)cc2)cc1OC	none
O=C(NCc1ccccc1Cl)c1cnccc1C(F)(F)F	none
O=C(NC(=S)N1CCN(C/C=C/c2ccccc2)CC1)c1cccnc1	none
COc1ccc(N2CCN(C(=O)COC(=O)c3ccc(OC(F)F)cc3)CC2)cc1	none
O=C(OCc1ccc(Br)cc1)c1cccnc1	none
O=C(Cc1ccc(O)cc1)NC1CCCCCC1	none
Cc1ccc(OCc2nnc(N)s2)cc1	FGF22 binding 44
Cc1cc(C(=O)Nc2cccc(C)c2C)n(-c2ccccc2)n1	none
CC(c1ccc(O)cc1)(c1ccc(O)cc1)c1ccc(CCBr)cc1	none
O=C(/C=C/c1cccc(F)c1)Nc1ccc(S(=O)(=O)Nc2ncccn2)cc1	none
COC(=O)c1ccc(NC(=S)NC2CCCCC2C)cc1 (configuration not stated)	none (no result: FGF22 binding)
O=C(NNC(=O)c1ccc(F)cc1F)c1ccc2c(c1)OCO2	FGF22 binding 44.0
Cc1ccc(SCCC(=O)Nc2ccccc2Br)cc1	FGF22 binding 43
CCOCc1nnc(NC(=O)c2cc(C(=O)OC)cc([N+](=O)[O-])c2)s1	FGF22 binding 43
O=c1cc(-c2ccccc2)c2cc(Cl)c(O)c(CN3CCOCC3)c2o1	none
COc1ccccc1CC(=O)NNC(=O)c1cccs1	FGF22 binding 44
O=C1Nc2cc(C(=O)NCCCN3CCOCC3)ccc2S/C1=C/c1cccc(Cl)c1	none
CCCn1c(N)c(N(CCOC)C(=O)c2ccc(-c3ccccc3)cc2)c(=O)[nH]c1=O	none
C[C@H](CO)N1C[C@H](C)[C@H](CN(C)Cc2ccc(Oc3ccccc3)cc2)Oc2ccc(NS(=O)(=O)c3ccc(F)cc3)cc2C1=O	none (no result: Efflux pump mplx, ASAP1 GAP inh, Rtt109 Vps75, ARFGAP1 inh)
CN(C)/C=C1/Sc2ccccc2C1=O	none (no result: FGF22 binding)
Cc1[nH]c2ccccc2c1C(=O)CCl	none (no result: Efflux pump mplx)
CCCCNC(=O)COC(=O)c1ccc(C)c(NC(=O)c2ccco2)c1	none
O=C(Nc1ccc(F)c(Cl)c1)C1CC(=O)N(Cc2ccco2)C1 (configuration not stated)	none
O=C(N/N=C/c1ccc(Br)s1)c1ccccc1[N+](=O)[O-]	none (no result: FGF22 binding)
COC(c1ccccc1)c1nnc(CCC(=O)N(C)C(C2CC2)C2CC2)o1 (configuration not stated)	FGF22 binding 44
CC[n+]1c(C)sc2c(C)cc(C)cc21	Rtt109 Vps75 114 (no result: FGF22 binding)
CC(C)(Oc1ccc(Cl)cc1)C(=O)OCC(=O)Nc1ncc(Cl)cc1Cl	none (no result: FGF22 binding)
CC(C)c1nc(SCC(=O)Nc2ccc(N3CCOCC3)cc2)c2ccccc2n1	Rtt109 Vps75 active (no result: FGF22 binding)
OCC1CCN(Cc2cn(Cc3ccccc3)nc2-c2cc3ccccc3o2)CC1	FGF22 binding 43.7
C[C@@H]1CN([C@@H](C)CO)C(=O)Cc2cc(NC(=O)Nc3ccc(C(F)(F)F)cc3)ccc2O[C@H]1CN(C)Cc1ccc2c(c1)OCO2	FGF22 binding 3.7 (no result: Efflux pump mplx, ASAP1 GAP inh, Rtt109 Vps75, ARFGAP1 inh)
CN(C(=O)c1cccc(NC(=O)c2ccco2)c1)c1ccccc1	none
O=C(Cn1nnc(-c2cccs2)n1)NCc1cccs1	FGF22 binding 43
CC(=O)NNC(=O)c1sc(=S)n2c1[nH]c(=O)c1sccc12	FGF22 binding 43.0
Cc1ccc(S(=O)(=O)N2CCN(Cc3ccsc3)CC2)cc1	FGF22 binding 43
